Assay [1] relates to Rattus norvegicus. The assay is described as follows: Antiinflammatory activity was assessed in carrageenan-induced rat paw edema(CIRPE) test after po administration; Inactive at 100 mg/kg. It counts as functional, organism-based. The arrangement: dose 100 mg/kg. An outline of the steps: (§1)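 Male Charles-River rats, groups of 8–10; compound given orally as aqueous suspension, then 1 h later 0.05 mL of 1% carrageenin in 0.9% saline injected into plantar left hind paw. Injected and uninjected paw volumes measured 3 h later by mercury displacement to the lateral malleolus mark; difference compared statistically between treated and control groups at oral screening dose.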

The test system of assay [2] is Rattus norvegicus. The assay is described as follows: Antiinflammatory activity was assessed in carrageenan-induced rat paw edema(CIRPE) test after po administration. It counts as functional. As to conditions: read-out: MED. The essentials: as §1
Background: The carrageenan paw model is a standard test of acute inflammation.

In assay [3] the test system is Rattus norvegicus. The assay is described as follows: Antiinflammatory activity was assessed in prophylactic adjuvant induced polyarthritis(AIP) test after po administration. Conditions: read-out: MED. It counts as functional. The essentials: (§2)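 Male Charles-River-Lewis rats (150 ± 10 g), groups of 10. Day 1: heat-killed Mycobacterium butyricum in light mineral oil (250 μg/0.05 mL) injected into left hind paw. Dosing on days 1–20; sacrifice day 21, hind paw weights recorded; change taken as difference between day 1 and day 21.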

Assay [4] deals with Rattus norvegicus. The assay is described as follows: Antiinflammatory activity was assessed in therapeutic adjuvant induced polyarthritis(AIP) test after po administration. It counts as functional. As to conditions: read-out: MED. An outline of the steps: (§3)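 Male Charles-River-Lewis rats (150 ± 10 g) injected day 1 in left hind paw with heat-killed Mycobacterium butyricum in mineral oil (250 μg/0.05 mL). Day 14, only responders (lesions in both hind paws) randomized into groups of 10, treated days 14–27, sacrificed day 28; hind paw weight change from day 14 to day 28.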

Assay [5] has as its system Rattus norvegicus. The assay is described as follows: Antiinflammatory activity was assessed in therapeutic adjuvant induced polyarthritis(AIP) test after po administration. It counts as functional. As to conditions: read-out: MED. An outline of the steps:
as §3

The test system of assay [6] is Rattus norvegicus. The assay is described as follows: Antiinflammatory activity was assessed in prophylactic adjuvant induced polyarthritis(AIP) test after po administration. Conditions: for minimal effective dose: Rattus norvegicus, po, read-out: MED. It counts as functional. An outline of the steps: as §2

Activity calls are given as the source filed them. No cut-off for these calls is given here.

In the case of `CC(=O)Cc1noc(C2=C(O)c3ccccc3S(=O)(=O)N2)n1`, in assay [1], the MED result was “inactive”.
Take `CC(=O)Cc1noc(C2=C(O)c3ccccc3S(=O)(=O)N2C)n1`: the MED result in assay [1] is “inactive”.
Same read-out and setting: next, `Cc1cc(NC(=O)CC(=O)c2ccccc2S(=O)(=O)N(C)C)no1`: “inactive”; `Cc1cc(NC(=O)CNS(=O)(=O)c2ccccc2C(=O)O)no1`: “inactive”.
Regarding `CC(=O)Oc1ccccc1C(=O)O` [ASPIRIN], the minimal effective dose in assay [2] was 100 mg/kg.
Take `COc1ccc2c(c1)c(CC(=O)O)c(C)n2C(=O)c1ccc(Cl)cc1` [INDOMETHACIN]: the values for the minimal effective dose in assay [2], in assay [3] and in assay [4] were 0.37 mg/kg, 0.39 mg/kg and 0.39 mg/kg, respectively.
With `Cc1cc(NC(=O)C2=C(O)c3ccccc3S(=O)(=O)N2C)no1` [ISOXICAM], the figures for the minimal effective dose in assay [2], in assay [5] and in assay [6] were 12.5 mg/kg, 1.56 mg/kg and 1.56 mg/kg, respectively.
As to `CCCCC1C(=O)N(c2ccccc2)N(c2ccccc2)C1=O` [PHENYLBUTAZONE], in assay [2], the minimal effective dose turned out to be 37.5 mg/kg. Besides, in assay [6], the MED amounted to 1.56 mg/kg and the minimal effective dose was determined as 1.56 mg/kg.
